# High-throughput results (PubChem)
# Lmaj promast – Leishmania major promastigote growth inhibition; Leishmania major promastigotes, resazurin fluorescence viability; inhibition, % at 10 µM; 9% of 200,000 active; in the data active = inhibition above about 50%;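 note: promastigotes grown with compound for 44 hours at 28 °C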
# HSF-1 act – increases HSF-1 driven luciferase reporter signal; activation, % at 9 µM; NIH3T3-HGL HSF-1 luciferase reporter, MG132, 8 h; 100% = twice DMSO control signal; 1.7% of 300,000 active;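 active = mean replicate activation of at least 50% with a set share of replicates each reaching 50%; inconclusive = only one of those two conditions met; inactive = mean below 50% and too few replicates reaching it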;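 note: 0% = median of the neutral control wells and 100% = twice that signal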
# HSF1 inhib – HSF1 inhibition; NIH3T3-HGL HSE-luciferase, MG132-induced, luminescence 8 h; active compounds read low; activity change, negative = inhibition, % at 7.5 µM (by protocol); 0.77% of 300,000 active;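 active = more than half of replicate wells show activity change below -50%, luminescence cut by over half; inconclusive = some wells, but at most half, below -50%; inactive = no replicate well below -50%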;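 note: luciferase reports HSF-1 transcriptional activity via heat shock element; 0% = median of DMSO wells and -100% = zero luminescence signal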
# T cruzi inh – blocks replication of Trypanosoma cruzi. T. cruzi beta-gal in NIH3T3, luminescence, 90 h. inhibition, % (no concentration beside the values). 1.4% of 300,000 active. AID 1885;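 active = mean inhibition across valid replicates above about 55%, limit read from the data; inconclusive = mean below that limit but half or more replicates reach it; inactive = mean below it, under half of replicates reach it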;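 note: signal also drops with host cell toxicity which is not excluded here; 0% = plate median of DMSO wells and 100% = zero luminescence signal; higher percent means less beta-gal luminescence so fewer parasites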
#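 Assay system: NIH/3T3 fibroblasts plus reporter T. cruzi. Amount: NIH/3T3 cells, 5,000 per well. Buffer or medium: DMEM, 2% fetal bovine serum. Doses: compound pinned at 50 nL/well, DMSO. Schedule: ≥90 h infection period, 3 h prior cell attachment. Signal: luminescent β-galactosidase signal after 60 min lysis. Read-out: parasite load inhibition, %.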
# Hsp70 act – transcriptional activators of Hsp70; HeLa Hsp70 promoter luciferase reporter, luminescence; scaled: vehicle 0, proteasome-inhibitor control 100%; 0.04% of 200,000 active; activation, % at 10 µM;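 active = activation above the mean across all tested compounds plus 3 SD, cutoff set per campaign, cut at about 5.5% in these data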;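 note: 100% = MG132 at 30 µM as the positive control and 0% = DMSO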
# * = called active by the depositor; ? = inconclusive; . = not tested or not shown. The full list was thinned out, with hits kept by preference.
SMILES,Lmaj promast,HSF-1 act,HSF1 inhib,T cruzi inh,Hsp70 act
CC(NC(=O)Cn1cccc1C(=O)c1ccccc1)c1ccc2c(c1)OCCO2 (stereo not given),89*,-14,3,-5,0
O=C(NNc1ccc([N+](=O)[O-])cc1)Nc1ccccc1,.,?,21,-13,.
COCCCn1cc(C(=O)c2cc(OC)ccc2OCC(=O)N2CCCCC2C)cc(C#N)c1=O (stereo not given),-1,1,5,14,0
COc1cc(OC)c(C2NC(=O)CCC2[N+](=O)[O-])cc1OC (stereo not given),.,-16,-4,-14,.
OCCN(Cc1ccccc1)Cc1ccc(F)c(F)c1,23,2,0,-13,0
CC1CCc2c(sc(NC(=O)CSc3nnc(-c4ccccc4)o3)c2C#N)C1 (stereo not given),10,53*,25,2,0
O=C(Nc1nc2c(s1)CCCC2=O)c1cnccn1,-3,-2,-6,1,0
COc1ccc(CNC(=O)C(c2ccco2)N(C(=O)c2snc(C(N)=O)c2N)c2ccccc2OC)cc1 (stereo not given),.,1,4,16,.
O=C1CC(N2CCN(c3ccc(F)cc3)CC2)C(=O)N1c1ccc2c(c1)OCO2 (stereo not given),4,27,14,-11,0
O=C(CCC1CCCCC1)Nc1c[nH]c(=O)[nH]c1=O,1,21,6,-7,1
COc1ccc(-c2cc(-c3nnc(COC(=O)c4ccc(O)cc4)o3)c3ccccc3n2)cc1OC,59*,-34,-19,31,0
O=c1c2ccccc2nc2ccc(NCc3cccs3)nn12,12,40,16,9,0
Cc1ccc2nc3c(c(Nc4ccc(O)cc4)c2c1)CCC3,.,20,4,62*,.
CNC(=O)NC(=O)C(C)OC(=O)c1c2c(nc3ccccc13)/C(=C/c1cccs1)CC2 (stereo not given),9,60*,21,2,-1
Cc1noc(C)c1S(=O)(=O)N1CCC(C(=O)NC2CCN(Cc3ccccc3)CC2)CC1,89*,-4,-5,52,0
CCCc1cc(N2CCN(C(=O)c3ccco3)CC2)n2c(nc3ccccc32)c1C#N,71*,-7,-3,7,0
O=C1/C(=C\c2ccc([N+](=O)[O-])cc2)CCc2ccccc21,4,60*,29,9,0
Cc1cc(C(=O)Nc2ccc(Cl)cc2)n(-c2ccccc2)n1,.,11,4,1,.
CCSc1nnc(NC(=O)c2ccc3ccccc3n2)s1,18,28,18,6,0
C/C(=N\Nc1cccc2cccnc12)c1ccccc1O,2,54*,30,-37,0
COC(=O)CSc1nc2cc(C)cc(C)c2cc1C#N,4,45,31,-6,0
CCOc1ccc(-n2c(SCc3ccc([N+](=O)[O-])cc3)nnc2-c2ccccc2)cc1,92*,23,18,54,0
Cc1cc(Cl)n2c(nc3cc(F)c(F)cc32)c1C#N,91*,179*,110,79*,4
Cc1cccnc1NC(=O)c1ccc([N+](=O)[O-])o1,77*,4,7,30,0
CNc1nc(-c2c(C)n(C)c3ccc(OC)cc23)cs1,.,-49,-35,34,.
SMILES,Lmaj promast,HSF-1 act,HSF1 inhib,T cruzi inh,Hsp70 act
COc1ccccc1N1CCN(Cc2c[nH]c3ccccc23)CC1,.,4,-1,58*,.
N#CC1=C2SCC(O)(c3ccccc3)N2C(=O)CC1c1ccccc1 (stereo not given),92*,-15,-1,-2,0
CCC(=O)O[C@]1(C(=O)SCF)[C@H](C)C[C@H]2[C@@H]3C[C@H](F)C4=CC(=O)C=C[C@]4(C)[C@@]3(F)[C@@H](O)C[C@@]21C,.,-62,-53*,13,.
Cc1cccc(NC(=O)c2ccccc2O)c1C,2,124*,68,-3,0
Cc1cc(C)n(CC(O)COc2ccccc2Br)n1 (stereo not given),.,14,-1,-8,.
CC(CN1CCOCC1)OC(=O)c1ccccc1Br (stereo not given),-2,-5,5,-18,0
O=C(CNC(=O)c1ccccc1F)Nc1ccccc1C(F)(F)F,-7,-4,-5,-5,0
CC(=O)Oc1cc2c(C(=O)NCCCN3CCOCC3)c(C)oc2c2ccccc12,52*,-3,1,-4,0
Cc1ccc(Nc2nc(OC(C(F)(F)F)C(F)(F)F)nc(N3CCOCC3)n2)cc1,33,0,-1,41,0
Cc1cc(N)ccc1-n1c(C)ccc1C,-8,-11,-6,18,0
O=C(NCc1ccco1)C1CCN(C(=O)c2cc3sccc3n2Cc2ccc(F)cc2)CC1,79*,17,15,11,0
COc1ccc(-n2nc([N+](=O)[O-])c(=NCCc3ccc(C)cc3)n2O)cc1,80*,16,2,50,0
[O-]/C(=C(\C(=S)NCc1ccccc1)[n+]1ccccc1)c1ccc(Cl)s1,-9,7,10,-9,0
c1ccc(Nc2nc(N3CCCCC3)nc(N3CCCCC3)n2)cc1,26,6,-3,38,0
O=C(CSCCO)Nc1ccc([N+](=O)[O-])cc1,-7,1,5,-11,0
Cc1nn(Cc2c(F)c(F)c(F)c(F)c2F)c(C)c1NC(=O)c1ccc(COc2ccc(Cl)cc2Cl)o1,27,2,-3,67*,0
CC(C)(C)c1ccc(-c2nc3c(C#N)c(-c4ccc5c(c4)OCO5)ccn3n2)cc1,22,7,5,64*,0
Cc1ccc(C(=O)NCCCc2ccccc2)s1,15,41,9,-9,0
O=C(COC(=O)CN1C(=O)C2CCCCC2C1=O)NNC(=O)c1ccc(Cl)cc1 (stereo not given),.,-6,4,3,.
COc1cccc(NC(=S)Nc2cc(C)cc(C)n2)c1,.,56*,21,2,.
Cc1[nH]c2ccccc2c1C(=O)CN1C(=O)NC2(CC(C)CC(C)(C)C2)C1=O (stereo not given),90*,42,11,22,0
Cc1noc(C)c1C(=O)N1CCC(C(=O)c2ccccc2)CC1,.,-71,-62*,-17,.
Cc1ccc2nc(-c3ccc(SCC(=O)Nc4nc(C)cs4)nc3)[nH]c2c1,53*,?,46,29,0
O=C(N/N=C/c1ccco1)c1ccccc1OCc1ccc(Br)cc1,1,19,6,21,0
Cc1nc2ccc(NC(=S)N3CCOCC3)cc2nc1C,-4,18,4,3,0
COc1ccc(OCc2cc(C(=O)N3CCSCC3)no2)c(Cl)c1,.,33,12,-8,.
CCN1CCCC(OC(=O)c2cc(-c3ccc(C)cc3)nc3ccccc23)C1 (stereo not given),84*,.,.,26,0
